Compounds with a hit are over-represented: about 3% of the library has one in this group of screens.
Tn7 DDE FP = DD(E)-Tn7 binding inhibition, primary FP screen | FP displacement of FITC-Tn7 peptide from fibrin DD(E); 0% = median of compound wells per plate | inhibition, % at 8.3 µM | P02675 | 370,000 tested, 0.13% active | AID 720508;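 active = inhibition above the mean of compounds falling within the control limits plus 3 SD of them, cut at about 14% in these data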
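Assay system: Human fibrin DD(E) protein | Medium: Tris buffer with calcium and detergent, pH 7.8 | Reagent: 0.1 µM fluorescent Tn7 | Compound dosing: Single point at 8.3 µM | Times: 10 min preincubation, 3 h with tracer, room temperature | Detection: Fluorescence polarization of the labelled Tn7 tracer | Controls: Aha-Tn7 high control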
Tn6 DDE FP = DD(E)-Tn6 binding inhibition, primary FP screen; P02675; Fibrin DD(E) TRITC-Tn6 fluorescence polarization displacement; inhibition, % at 8.3 µM; 370,000 tested, 0.21% active;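 active = inhibition above a per-campaign cutoff: mean of compounds within control limits plus 3 SD, cut at about 15% in these data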
PLC-beta3 inh = PLC-beta3 (human) inhibition, primary screen; Purified PLC-beta3, fluorogenic substrate, fluorescence; inhibition, % at 12.2 µM; Q01970; 370,000 tested, 0.18% active; in the data active = inhibition above about 11%
CendR NRP1 mod = alters CendR peptide binding to human NRP-1; O14786; FAM-RPARPAR peptide binding to NRP-1, fluorescence polarization; inhibition, % at 25 µM; 360,000 tested, 0.85% active; AID 602438;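 active = inhibition or corrected inhibition above about 18%, plus a signal ratio from 0.5 to 1.5, limit read from the data, passing the limit was not always enough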
KLK7 zymogen act = proKLK7 (human) activation, primary screen; 370,000 tested, 0.9% active; purified proKLK7, EDANS-DABCYL substrate fluorescence; 100% is mature enzyme control, 0% vehicle; P49862; activation, % at 7 µM;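 active = activation above the mean of all tested compounds plus 3 SD, computed per campaign excluding outliers beyond control limits, cut at about 13% in these data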
Target sequence (P49862 whole entry, looked up): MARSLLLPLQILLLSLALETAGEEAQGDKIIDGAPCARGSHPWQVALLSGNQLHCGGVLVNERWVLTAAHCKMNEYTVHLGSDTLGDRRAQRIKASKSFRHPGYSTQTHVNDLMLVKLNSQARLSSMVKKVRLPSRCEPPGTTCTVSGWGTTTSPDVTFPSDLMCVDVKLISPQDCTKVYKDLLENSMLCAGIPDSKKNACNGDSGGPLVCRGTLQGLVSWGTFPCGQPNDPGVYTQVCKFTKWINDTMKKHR
PLCg1 inh = PLC-gamma1 (human) inhibition, primary screen. AID 720700. purified PLC-gamma1, fluorogenic substrate, fluorescence. inhibition, % at 12.2 µM. 370,000 tested, 0.84% active
PLCgamma1 ctr = inhibits human PLC-gamma1 in PLC-beta3 counter-screen; purified PLC-gamma1, fluorogenic substrate, fluorescence; 3,300 tested, 3.1% active; AID 743258; inhibition, % at 12.3 µM; shares compounds with PLCg1 inh
PLCbeta3 conf = human PLC-beta3 inhibition, confirmation. shares compounds with PLCg1 inh. purified PLC-beta3, fluorogenic substrate fluorescence. inhibition, % at 12.3 µM. 3,300 tested, 1% active; in the data active = inhibition above about 11%
Numbers stand for hits; i = inactive; nt = not tested or not shown. Cut-off read from the data, not from the text of the source, unless noted: active = inhibition above about 9.5%; inactive = the rest.

SMILES	Tn7 DDE FP	Tn6 DDE FP	PLC-beta3 inh	CendR NRP1 mod	KLK7 zymogen act	PLCg1 inh	PLCgamma1 ctr	PLCbeta3 conf
CN(C)S(=O)(=O)NC(c1ccccc1)c1ccccc1	i	i	i	i	i	12	i	i
CCC(Cc1ccccc1)NC(=O)C1CCN(S(=O)(=O)c2ccc3c(c2)CC(C)N3C(C)=O)CC1 (configuration not stated)	i	i	i	i	i	11.7	i	i
C/C(CC(=O)Nc1ccccc1C)=N\NC(=O)Cc1csc(N)n1	i	i	i	i	i	9.9	i	i
CCOC(=O)CSc1nnnn1-c1cc(OC)c(Cl)cc1OC	i	i	i	i	i	9.8	i	i
O=C(NCCCN1CCOCC1)c1ccc(Cl)cc1Cl	i	i	i	i	i	i	nt	nt
O=C(Oc1ccc(Br)cc1C(=S)N1CCCC1)c1ccccc1F	i	i	i	i	i	13.2	i	i
Cc1cc(F)cc(-c2cc(C(=O)NCc3cccc(Cl)c3)[nH]n2)c1	i	i	i	i	i	10	i	i
COc1ccc(C(=O)O[C@@H]2CCC[C@@]3(C(=O)N(Cc4ccccc4)c4ccccc43)[C@H]2NC(=O)CCc2ccccc2)cc1OC	i	i	i	nt	i	i	nt	nt
O=C(NC1CCCN(Cc2ccc(Cl)cc2)C1)c1ccnc(Cl)c1 (configuration not stated)	i	i	i	i	i	11	i	i
Cc1ccc(NC(=O)Cn2c(=S)[nH]c3ccccc32)cc1	i	i	i	i	i	i	nt	nt
COC(=O)[C@]12C[C@H](CC(=O)NCc3ccc(C)o3)C(=O)N(CCc3ccc(OC)c(OC)c3)C1=C[C@H](C(C)(C)C)O[C@@H]2C	i	i	i	nt	i	i	nt	nt
O=C(Nc1ccccc1)Nc1cccc(Cl)c1Cl	i	i	i	i	i	16	i	i
CCOC(=O)c1c(C)[nH]c(C)c1S(=O)(=O)NCCc1sccc1C	i	i	i	i	i	9.9	i	i
Cc1cc(NC(=O)c2ccc3c(c2)OCO3)ccc1NC(=O)c1ccccc1	i	i	12.0	i	i	i	i	15.4
Nc1nc(Nc2ccccc2F)nc(NCc2ccco2)c1[N+](=O)[O-]	i	i	i	i	i	13	i	i
Cc1ccc(/C=N\NC(=O)Cn2c(C)nc3ccccc32)o1	i	i	i	i	i	9.8	i	i
Cc1ccc(S(=O)(=O)N2O[C@@H](c3ccccc3)C[C@H]2CON2C(C)(C)CCCC2(C)C)cc1	i	i	13	nt	nt	11	i	i
O=C(O)CCCNS(=O)(=O)c1ccc(F)cc1	i	i	i	i	i	9.7	i	i
CCOC(=O)C1CCN(CC(O)COc2ccc(C(C)(C)CC)cc2)CC1 (configuration not stated)	i	i	i	i	i	12	i	i
O=S(=O)(c1cccc2cccnc12)N1CCC(c2cn3ccccc3n2)CC1	i	i	i	nt	i	i	nt	nt
COc1ccccc1NC(=O)OCCN1CCCC12CCC(c1ccccc1)CC2 (configuration not stated)	i	i	i	nt	nt	i	nt	nt
COC(=O)[C@]12C[C@H](CC(=O)N3CCCCC3)C(=O)N(Cc3ccc4c(c3)OCO4)C1=C[C@H](C(C)C)O[C@@H]2C1CC1	i	i	i	nt	i	i	nt	nt
CC(C)COc1ccc(/C=C2/Sc3ccccc3C2=O)cc1	i	i	i	i	i	i	nt	nt
O=C(c1cscn1)N1CCC(Oc2cccnc2)CC1	i	i	i	nt	i	i	nt	nt
Cc1ccc(NC(=O)Cn2cnc3ccccc32)cc1C	i	i	i	i	i	i	nt	nt
SMILES	Tn7 DDE FP	Tn6 DDE FP	PLC-beta3 inh	CendR NRP1 mod	KLK7 zymogen act	PLCg1 inh	PLCgamma1 ctr	PLCbeta3 conf
C[C@@H]1CN([C@@H](C)CO)C(=O)CCCn2nncc2CO[C@H]1CN(C)C(=O)CCC(F)(F)F	i	i	i	i	i	i	nt	nt
CCCOc1ccc(CC(=O)NCCc2ccccc2)cc1OC	i	i	i	i	i	12	i	i
COc1ccc(C2C(C(=O)Nc3cc(OC)ccc3OC)CCC(=O)N2c2ccc(OC)cc2)cc1 (configuration not stated)	i	i	i	nt	i	i	nt	nt
CCCCCCCCNS(=O)(=O)CC1NCc2cc(F)ccc21 (configuration not stated)	i	i	i	nt	i	i	nt	nt
CCCOc1ccc(Oc2cc(C)nc(SC)n2)nn1	i	i	13	i	i	i	i	i
CC(C)c1ccccc1NC(=O)Nc1ccc2c(c1)OCO2	i	i	i	i	i	11.6	9.7	i
COc1ccc(NC(=S)Nc2cc(-c3ccccc3)[nH]n2)cc1Cl	i	i	12.2	i	i	12.3	i	i
O=C(NCCN1C(=O)CSC1=O)C1CC(=O)N(c2ccccc2)C1 (configuration not stated)	i	i	i	i	i	10.2	i	i
Cc1ccccc1CSc1n[nH]c(NS(=O)(=O)c2ccccc2)n1	i	i	i	i	i	10	i	i
COc1ccc(CCNC(=O)Cc2ccccc2)cc1OC	i	i	i	i	i	i	nt	nt
O=C(CSc1ccc2nnc(CCNC(=O)c3ccccc3)n2n1)NCc1ccco1	i	i	i	i	i	i	nt	nt
Cc1nc(OCC(=O)c2ccc(Cl)cc2)c(C#N)c2c1COC(C)(C)C2	i	i	i	i	i	i	nt	nt
COc1ccc(C(=O)Oc2ccc(C(C)=O)cc2)c(OC)c1	i	i	i	i	i	10	i	i
COC(=O)c1ccc(NC(=O)CN2CCN(c3ccccc3)CC2)cc1	i	i	i	i	i	12	i	i
CC(=O)OC[C@@H]1CN(Cc2cccc(C(F)(F)F)c2)C[C@H](n2cnc3c(N4CCOCC4)ncnc32)O1	i	i	i	i	i	i	nt	nt
Fc1ccc(C(c2nnnn2C2CCCC2)N(Cc2ccco2)CC2CCCO2)cc1 (configuration not stated)	i	i	12	i	i	11	i	i
COc1ccc(C(c2nnnn2C(C)(C)C)N2CCN(C/C=C/c3ccccc3)CC2)cc1 (configuration not stated)	i	i	i	i	i	11.4	i	i
C=C(C)[C@@H]1CCC2(C(=O)O)CC[C@]3(C)[C@H](CC[C@@H]4[C@@]5(C)CCC(=O)C(C)(C)[C@@H]5CC[C@]43C)[C@@H]12 (some centres not stated)	i	i	i	i	i	i	nt	nt
CCOC(=O)CCCCCC(=O)Nc1ccc2c(c1)C(=O)N([C@H](C)CO)C[C@@H](C)[C@@H](CN(C)C(=O)CCC(F)(F)F)OCCCC[C@H](C)O2	i	i	i	i	i	12	i	i
CC(=O)N1CCc2cc(Br)c(S(=O)(=O)NCc3ccc(Cl)cc3)cc21	i	i	i	nt	i	i	nt	nt
CN(CC#CC1=CCCCC1)/C(N)=N/C(=O)OCc1ccccc1	i	i	i	nt	i	i	nt	nt
CN(CCOc1ccccc1)C(=O)c1ccc2c(c1)OCO2	i	i	i	i	i	i	nt	nt

Compound activity (PubChem BioAssay)
